Screening results as filed in PubChem.
An excerpt weighted towards active compounds, which were near 3% of everything screened.
Tn6 DDE FP: disrupts Tn6 cyclic peptide binding to fibrin D-Dimer-E complex. Fibrin DD(E) TRITC-Tn6 fluorescence polarization displacement. inhibition, % at 8.3 µM. 0.21% of 370,000 active;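 active = inhibition above a per-campaign cutoff: mean of compounds within control limits plus 3 SD, cut at about 15% in these data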;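 note: 0% = median of all compound wells on the plate and 100% = blocking peptide control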
PLCb3 inh: blocks human PLC-beta3 enzyme activity | Purified PLC-beta3, fluorogenic substrate, fluorescence | inhibition, % at 12.2 µM | 0.18% of 370,000 active; in the data active = inhibition above about 11%;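 note: 0% = median of compound wells on plate and 100% = full blocker control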
DDE Tn7 FP inh: disrupts Tn7 cyclic peptide binding to fibrin D-Dimer-E complex. FP displacement of FITC-Tn7 peptide from fibrin DD(E); 0% = median of compound wells per plate. inhibition, % at 8.3 µM. 0.13% of 370,000 active. AID 720508;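 active = inhibition above the mean of compounds falling within the control limits plus 3 SD of them, cut at about 14% in these data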;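 note: 0% = plate median of compound wells and 100% = 10 µM Aha-Tn7 peptide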
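System: human fibrin DD(E); quantity: Fibrin-DD(E) at 2 µM final; also added: fluorescent Tn7 probe at 0.1 µM; compound dosing: single nominal test concentration of 8.3 µM per compound; schedule: 10 min preincubation, 3 h with tracer, room temperature; detection: fluorescence polarization of the labelled Tn7 tracer; repeats: one replicate per compound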
KLK7 zymogen act: activators of human kallikrein-7 zymogen. P49862. purified proKLK7, EDANS-DABCYL substrate fluorescence; 100% is mature enzyme control, 0% vehicle. activation, % at 7 µM. 0.9% of 370,000 active. AID 652039;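 active = activation above the mean of all tested compounds plus 3 SD, computed per campaign excluding outliers beyond control limits, cut at about 13% in these data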
NRP1-CendR mod: modulators of CendR peptide binding to human neuropilin-1 | inhibition, % at 25 µM | FAM-RPARPAR peptide binding to NRP-1, fluorescence polarization | O14786 | 0.85% of 360,000 active | AID 602438;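 active = inhibition or corrected inhibition above about 18%, plus a signal ratio from 0.5 to 1.5, limit read from the data, passing the limit was not always enough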
Target sequence (O14786 whole entry, looked up): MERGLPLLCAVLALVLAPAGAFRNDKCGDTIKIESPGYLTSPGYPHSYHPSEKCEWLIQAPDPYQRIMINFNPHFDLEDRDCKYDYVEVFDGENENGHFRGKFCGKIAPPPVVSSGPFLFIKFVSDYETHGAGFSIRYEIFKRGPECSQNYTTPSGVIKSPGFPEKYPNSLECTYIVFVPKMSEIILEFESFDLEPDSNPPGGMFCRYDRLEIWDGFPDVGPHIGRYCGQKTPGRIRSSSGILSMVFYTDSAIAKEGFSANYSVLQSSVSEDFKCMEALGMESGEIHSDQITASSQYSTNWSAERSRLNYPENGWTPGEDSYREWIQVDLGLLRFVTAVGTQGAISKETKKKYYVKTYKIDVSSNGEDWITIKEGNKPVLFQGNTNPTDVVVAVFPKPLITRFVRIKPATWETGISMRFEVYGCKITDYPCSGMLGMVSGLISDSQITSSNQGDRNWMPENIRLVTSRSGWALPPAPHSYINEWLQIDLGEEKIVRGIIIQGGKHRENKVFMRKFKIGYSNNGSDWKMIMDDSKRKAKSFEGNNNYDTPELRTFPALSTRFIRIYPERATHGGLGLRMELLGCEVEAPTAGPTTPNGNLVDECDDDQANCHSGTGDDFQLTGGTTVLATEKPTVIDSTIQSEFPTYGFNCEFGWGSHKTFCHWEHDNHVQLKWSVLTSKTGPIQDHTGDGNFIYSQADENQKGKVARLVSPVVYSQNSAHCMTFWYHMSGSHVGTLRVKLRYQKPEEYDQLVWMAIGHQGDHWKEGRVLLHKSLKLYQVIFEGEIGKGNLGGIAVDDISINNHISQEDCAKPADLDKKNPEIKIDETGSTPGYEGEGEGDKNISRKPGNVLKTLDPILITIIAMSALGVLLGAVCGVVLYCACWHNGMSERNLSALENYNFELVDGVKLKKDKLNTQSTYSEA
PLC-gamma1 inh: blocks human PLC-gamma1 enzyme activity; P19174; purified PLC-gamma1, fluorogenic substrate, fluorescence; inhibition, % at 12.2 µM; 0.84% of 370,000 active; AID 720700; in the data active = inhibition above about 9.5%
DDE Tn7 confirm: confirmation of inhibitors of Tn7 binding to human fibrin DD(E); shares compounds with DDE Tn7 FP inh; 5% of 460 active; FP displacement of TRITC-Tn7 peptide from DD(E); 0% set at plate's compound-well median; inhibition, % at 8.3 µM;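 active = inhibition above the campaign cutoff, the mean of compounds within control limits plus 3 SD, cut at about 14% in these data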;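 note: 100% = median FP of high control wells holding Aha-Tn7 inhibitor peptide; displacers lower polarization since freed probe rises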
DDE Tn7 FP ctr: counter-screen for inhibitors of Tn7 peptide binding to fibrin DD(E); shares compounds with DDE Tn7 FP inh; TRITC-Tn7 probe displacement, fluorescence polarization; inhibition, % at 8.3 µM; 3% of 460 active; AID 720633;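 active = inhibition above the cutoff, the mean of compounds lying between the control bounds plus 3 SD of those compounds, cut at about 17% in these data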;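 note: 0% = median of compound sample wells and 100% = excess unlabeled Aha-Tn7 peptide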
An asterisk follows results filed as active; i = inactive; nt = no result given.

SMILES	Tn6 DDE FP	PLCb3 inh	DDE Tn7 FP inh	KLK7 zymogen act	NRP1-CendR mod	PLC-gamma1 inh	DDE Tn7 confirm	DDE Tn7 FP ctr
CC(=O)Nc1ccc(/C=C/COC(C)=O)cc1C	0	3	1	nt	nt	3	nt	nt
COc1ccc(C2O[C@@H](C)[C@@H]3C(=O)N4CCc5c([nH]c6ccccc56)[C@@H]4C[C@@H]3N2C)cc1 (some centres not stated)	7	-106	-3	7	nt	-78	nt	nt
CN(C)S(=O)(=O)N1CCC(Oc2ccc(C(=O)N3C[C@@H]4CCC[C@H]3C4)cc2)CC1	9	-6	14*	0	7	0	4	-3
O=C(NCCC(=O)N1CCN(c2ccccn2)CC1)c1ccc([N+](=O)[O-])cc1	1	-5	15*	-1	-1	2	-4	-17
CC(C)c1ccc(Nc2c([N+](=O)[O-])c(=O)n(C)c3ccccc23)cc1	2	-5	-6	0	6	-2	nt	nt
CSCCCNC(=O)c1oc(=O)c2ccccc2c1-c1ccc(C)cc1	7	0	15*	0	nt	0	-2	-3
CC(=O)Nc1ccc(C(=O)CS(=O)(=O)c2ccc(C)cc2)cc1	-7	1	-8	0	-9	0	nt	nt
OCCOCCn1c(C(CO)Nc2nc(-c3ccccc3Br)cs2)nc2ccccc21 (configuration not stated)	4	-5	14*	0	-5	-1	4	5
NC(=O)C1CCN(C(=S)NCc2ccc3c(c2)OCO3)CC1	8	1	15*	0	6	1	0	-4
Cc1cc2nc3c(=O)n(C4CCCCC4)c(=O)[nH]c3nc2cc1N	-4	-193	25*	-1	134	-177	17*	8
CCOC(=O)CSc1nc(NCc2ccco2)c2ccccc2n1	-3	1	15*	0	-13	-3	1	-2
CC1=NC(C(F)(F)F)(C(F)(F)F)C2=C(CC(C)(C)CC2=O)N1Cc1ccco1	-8	3	14*	0	22	-4	6	3
CCCNC(=O)C1(C)CCCN(C(=O)c2cccnc2Oc2ccccc2)C1 (configuration not stated)	6	1	14*	0	0	-1	4	6
O=C(CCc1nnc(Cc2ccc(-c3ccccc3)cc2)o1)N1CCCC1	7	0	16*	0	-6	-1	-6	-9
CCOC(=O)N1CCN(Cc2nc(-c3ccc(Cl)cc3)no2)CC1	-1	-1	15*	0	24	-3	6	-10
O=C(C[n+]1cc(-c2ccccc2)n2c1CCC2)Nc1nc(-c2ccc(F)cc2)cs1	-1	0	0	0	-20	4	nt	nt
O=C(OCC#CCSc1nnc(-c2cccc3ccccc23)o1)c1ccncc1	4	-23	5	nt	nt	-15	nt	nt
COc1cccc(OC)c1C(=O)OCC(=O)NCCCc1ccccc1	-5	-1	15*	0	11	3	-3	-10
C=CC[C@@H](CC(=O)N(CCO)Cc1ccccc1)C(=O)N[C@H](COC(=O)[C@@H](CC=C)Cc1ccc(F)cc1)Cc1ccccc1	3	3	16*	0	12	9	-1	-4
CC(C)(C)OC(=O)NC(=NCCCc1cn(CC(=O)N2CCN(C(=O)OC(C)(C)C)CC2)nn1)NC(=O)OC(C)(C)C	1	3	-7	0	8	0	nt	nt
COc1ccc(-c2noc(C3CCCN(C(=O)Nc4ccc(C)c(F)c4)C3)n2)cc1 (configuration not stated)	2	0	-8	0	nt	1	nt	nt
